What is called EC50 is the concentration that produces a half-maximal response.

From ChEMBL document CHEMBL1817569, “Synthesis, antifungal activity and QSAR study of 2-arylhydroxynitroindoles” (Eur J Med Chem, 2011) come the findings set out here.

Structures are written as SMILES. Converted amounts (≈) assume the structure as drawn.

Assay [1] deals with Fusarium oxysporum. As to the kind of experiment: Fungicidal activity against Fusarium oxysporum assessed as mycelium growth inhibition after 72 hrs. Type of assay: functional, organism-based. In outline: (§1)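 EC50 from radial mycelial growth on potato-saccharose agar over a 1–100 concentration range. Inverted 3-mm fungus-coated discs are placed on the agar and incubated at 25 °C. Colony diameter (mm) is measured at 72 h, with plain medium as blank. Percent inhibition = (DC − DT)/DC × 100. Triplicate tests.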

Assay [2] deals with Bipolaris sorokiniana. Kind of assay: Fungicidal activity against Bipolaris sorokiniana assessed as mycelium growth inhibition after 72 hrs. The assay is classed as functional, organism-based. In outline: as §1
Assay [3] concerns Fusarium verticillioides. As to the kind of experiment: Fungicidal activity against Fusarium moniliforme assessed as mycelium growth inhibition at 30 ug/mL after 72 hrs. Type of assay: functional. Particulars: read-out: GI. In outline: (§2)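 Radial mycelial growth test on potato-saccharose agar mixed with compound at a single concentration. Plates are inoculated with inverted 3-mm fungus-coated discs and incubated at 25 °C. Colony diameter (mm) is read at 72 h against medium without sample. Inhibition I = [(DC − DT)/DC] × 100%. Three replicates.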

In assay [4] the test system is Bipolaris sorokiniana. As to the kind of experiment: Fungicidal activity against Bipolaris sorokiniana assessed as mycelium growth inhibition at 30 ug/mL after 72 hrs. Particulars: read-out: GI. Type of assay: functional. The gist of the method: as §2
The test system of assay [5] is Fusarium oxysporum. Kind of assay: Fungicidal activity against Fusarium oxysporum assessed as mycelium growth inhibition at 30 ug/mL after 72 hrs. Type of assay: functional. As to conditions: read-out: GI. The gist of the method:
as §2

Assay [6] deals with Venturia inaequalis. As to the kind of experiment: Fungicidal activity against Venturia inaequalis assessed as mycelium growth inhibition at 30 ug/mL after 72 hrs. The assay is classed as functional. Particulars: read-out: GI. The gist of the method:
as §2

The test system of assay [7] is Sclerotinia sclerotiorum. As to the kind of experiment: Fungicidal activity against Sclerotinia sclerotiorum assessed as mycelium growth inhibition after 72 hrs. The assay is classed as functional, organism-based. The gist of the method:
as §1

Assay [8] concerns Rhizoctonia solani. Kind of assay: Fungicidal activity against Rhizoctonia solani assessed as mycelium growth inhibition at 30 ug/mL after 72 hrs. Particulars: read-out: GI. The assay is classed as functional. In outline: as §2
Assay [9] concerns Venturia inaequalis. As to the kind of experiment: Fungicidal activity against Venturia inaequalis assessed as mycelium growth inhibition after 72 hrs. The assay is classed as functional, organism-based. In outline: as §1
The test system of assay [10] is Rhizoctonia solani. Kind of assay: Fungicidal activity against Rhizoctonia solani assessed as mycelium growth inhibition after 72 hrs. The assay is classed as functional, organism-based. The gist of the method: as §1
Assay [11] concerns Sclerotinia sclerotiorum. As to the kind of experiment: Fungicidal activity against Sclerotinia sclerotiorum assessed as mycelium growth inhibition at 30 ug/mL after 72 hrs. The assay is classed as functional. Particulars: read-out: GI. In outline: as §2
Assay [12] has as its system Fusarium verticillioides. Kind of assay: Fungicidal activity against Fusarium moniliforme assessed as mycelium growth inhibition after 72 hrs. Type of assay: functional, organism-based. The gist of the method: as §1

As to `CC(C)(C)C(=O)C(Oc1ccc(Cl)cc1)n1cncn1` (centres undefined) [TRIADIMEFON], the EC50 in [1] is 3.25 µg/mL (≈ 11.1 µM); in assay [2] it was 11 µg/mL (≈ 37.4 µM); in assay [7], 6.18 µg/mL (≈ 21 µM); in assay [9], 20 µg/mL (≈ 68.1 µM); in assay [10], 20.6 µg/mL (≈ 70.1 µM); in [12], 2.41 µg/mL (≈ 8.2 µM). For the same compound, the inhibition of growth at 30 µg/mL came to 79% in assay [3]; 71% in assay [4]; 60% in assay [5]; 42% in assay [6]; 66% in assay [8]; 47% in [11].

As for `COc1cc([N+](=O)[O-])cc2[nH]c(-c3ccccc3)c(C)c12`, the inhibition of growth at 30 µg/mL was determined as 7% in assay [3]; 7% in [4]; 11% in assay [5]; 2% in [6]; 13% in assay [8]; 5% in assay [11].

`COc1cc([N+](=O)[O-])cc2c1c(C)c(-c1ccccc1)n2C`: the inhibition of growth at 30 µg/mL in assay [3] was 8%; in assay [4], 12%; in assay [5], 8%; in assay [6], 12%; in assay [8], 4%; in [11], 0%.

As to `Nc1cc([N+](=O)[O-])c2cc(-c3ccccc3)oc2c1`, the inhibition of growth at 30 µg/mL turned out to be 5% in assay [3]; 3% in assay [4]; 9% in assay [5]; 16% in assay [6]; 3% in [8]; 7% in assay [11].

For `O=[N+]([O-])c1cc(O)c2cc(-c3ccc(Cl)cc3Cl)[nH]c2c1`, the inhibition of growth at 30 µg/mL is 54% in [3]; 22% in [4]; 25% in [5]; 26% in assay [6]; 36% in assay [8]; 29% in assay [11].

Regarding `Cc1c(-c2ccccc2)[nH]c2cc([N+](=O)[O-])cc(O)c12`, the EC50 in assay [1] was 18 µg/mL (≈ 67.1 µM); in [2] it was 13 µg/mL (≈ 48.5 µM); in [7], 8.65 µg/mL (≈ 32.2 µM); in [9], 15.4 µg/mL (≈ 57.4 µM); in assay [10] it was 5.86 µg/mL (≈ 21.8 µM); in [12], 3.48 µg/mL (≈ 13 µM). In addition, the inhibition of growth at 30 µg/mL in assay [3] amounted to 100%; in assay [4] it was 89%; in assay [5] it was 87%; in assay [6], 93%; in assay [8], 100%; in assay [11], 100%.

Regarding `Cc1c(-c2ccccc2)[nH]c2c([N+](=O)[O-])cc(O)cc12`, the inhibition of growth at 30 µg/mL is 54% in [3]; 83% in [4]; 34% in assay [5]; 41% in [6]; 91% in assay [8]; 51% in assay [11].

Turning to `Cc1c(-c2ccccc2)[nH]c2c(O)cc([N+](=O)[O-])cc12`, the inhibition of growth at 30 µg/mL in assay [3] turned out to be 71%; in assay [4], 95%; in assay [5], 63%; in assay [6], 48%; in [8], 89%; in [11] it was 94%.

Take `O=[N+]([O-])c1cc(O)c2c(CCn3cncn3)c(-c3ccc(F)cc3)[nH]c2c1`: the inhibition of growth at 30 µg/mL in assay [3] was determined as 30%; in [4], 52%; in assay [5], 28%; in [6], 2%; in assay [8] it was 31%; in assay [11], 17%.

`Cn1c(-c2ccccc2)cc2c(O)cc([N+](=O)[O-])cc21`: the inhibition of growth at 30 µg/mL came to 51% in [3]; 77% in [4]; 56% in assay [5]; 46% in assay [6]; 77% in [8]; 23% in assay [11].

With `Cc1c(-c2ccccc2)[nH]c2c([N+](=O)[O-])ccc(O)c12`, the inhibition of growth at 30 µg/mL in assay [3] came out at 84%; in assay [4], 83%; in assay [5] it was 73%; in assay [6], 70%; in [8], 100%; in [11], 51%.

Regarding `O=[N+]([O-])c1cc(O)c2cc(-c3ccc(C(F)(F)F)cc3)[nH]c2c1`, the inhibition of growth at 30 µg/mL in assay [3] stood at 84%; in assay [4], 74%; in [5], 71%; in assay [6], 53%; in assay [8] it was 82%; in assay [11], 70%.

Take `O=[N+]([O-])c1cc(O)c2cc(-c3ccccc3)n(Cc3ccc(Cl)cc3)c2c1`: the inhibition of growth at 30 µg/mL in assay [3] was 18%; in assay [4] it was 11%; in assay [5], 27%; in assay [6], 12%; in assay [8], 34%; in [11] it was 2%.

Turning to `COc1cc([N+](=O)[O-])cc2c1cc(-c1ccccc1)n2C`, the inhibition of growth at 30 µg/mL in assay [3] was found to be 23%; in assay [4], 7%; in assay [5], 7%; in assay [6], 21%; in assay [8], 7%; in assay [11], 8%.

For the compound `O=[N+]([O-])c1cc(O)c2cc(-c3ccc(F)cc3)[nH]c2c1`, the inhibition of growth at 30 µg/mL in assay [3] was 73%; in assay [4], 35%; in assay [5], 58%; in assay [6], 60%; in assay [8], 96%; in assay [11], 48%.

For the compound `O=[N+]([O-])c1cc(O)c2cc(-c3ccc(O)cc3)[nH]c2c1`, the inhibition of growth at 30 µg/mL in [3] was 39%; in [4] it was 18%; in assay [5], 27%; in assay [6] it was 20%; in assay [8] it was 38%; in assay [11] it was 19%.

Consider `O=[N+]([O-])c1cc(O)c2cc(-c3ccccc3)[nH]c2c1`, for which the EC50 turned out to be 21.5 µg/mL (≈ 84.6 µM) in assay [1]; 26.6 µg/mL (≈ 105 µM) in assay [2]; 17.2 µg/mL (≈ 67.7 µM) in assay [7]; 16.9 µg/mL (≈ 66.5 µM) in [9]; 11.2 µg/mL (≈ 44.1 µM) in assay [10]; 6.84 µg/mL (≈ 26.9 µM) in assay [12]. Further, the inhibition of growth at 30 µg/mL in assay [3] was 100%; in assay [4], 100%; in [5], 88%; in [6] it was 89%; in assay [8], 100%; in [11], 100%.

Consider `O=[N+]([O-])c1cc(O)c2cc(-c3ccccc3Cl)[nH]c2c1`, for which the inhibition of growth at 30 µg/mL in assay [3] was 100%; in [4], 100%; in assay [5], 88%; in assay [6], 44%; in assay [8], 100%; in [11], 100%.

For the compound `O=[N+]([O-])c1cc(O)c2cc(-c3ccc(Br)cc3)[nH]c2c1`, the inhibition of growth at 30 µg/mL in [3] was 21%; in [4], 5%; in [5] it was 12%; in [6] it was 15%; in assay [8], 11%; in [11] it was 14%.

As for `Cc1c(-c2ccccc2)[nH]c2c(O)ccc([N+](=O)[O-])c12`, the inhibition of growth at 30 µg/mL worked out at 88% in [3]; 87% in assay [4]; 91% in assay [5]; 65% in [6]; 100% in [8]; 54% in assay [11].

As to `COc1ccccc1-c1cc2c(O)cc([N+](=O)[O-])cc2[nH]1`, the inhibition of growth at 30 µg/mL turned out to be 36% in assay [3]; 20% in assay [4]; 15% in assay [5]; 26% in assay [6]; 8% in assay [8]; 20% in assay [11].
